Calls of active or inactive are those of the source. The rule behind the calls is not given here.

Data set [1] is described as follows: Cytotoxicity against mouse B16/F10 cells at 1 mM after 24 hrs by MTT assay. It is filed as cell-based. The note with it: b16-f10, 24 h, 1000 µM. In short, it runs like this:
(§1)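 B16/F10 cells in DMEM with 10% FBS, penicillin, streptomycin and amphotericin at 37 °C, 5% CO2. Seeded 3 × 10^4 per well, adhered 24 h, exposed to 1 or 2 mM compound in fresh DMEM for 24 h. MTT (0.5 mg/mL in PBS) added for 40 min at 37 °C; formazan dissolved in DMSO, A570 read. Viability as % of untreated control; triplicate.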
In general terms: Formazan colour is commonly taken as a measure of viable cells.

In data set [2] the target is T1, Tyrosinase (Agaricus bisporus) (UniProt O42713).
T1 sequence (whole entry): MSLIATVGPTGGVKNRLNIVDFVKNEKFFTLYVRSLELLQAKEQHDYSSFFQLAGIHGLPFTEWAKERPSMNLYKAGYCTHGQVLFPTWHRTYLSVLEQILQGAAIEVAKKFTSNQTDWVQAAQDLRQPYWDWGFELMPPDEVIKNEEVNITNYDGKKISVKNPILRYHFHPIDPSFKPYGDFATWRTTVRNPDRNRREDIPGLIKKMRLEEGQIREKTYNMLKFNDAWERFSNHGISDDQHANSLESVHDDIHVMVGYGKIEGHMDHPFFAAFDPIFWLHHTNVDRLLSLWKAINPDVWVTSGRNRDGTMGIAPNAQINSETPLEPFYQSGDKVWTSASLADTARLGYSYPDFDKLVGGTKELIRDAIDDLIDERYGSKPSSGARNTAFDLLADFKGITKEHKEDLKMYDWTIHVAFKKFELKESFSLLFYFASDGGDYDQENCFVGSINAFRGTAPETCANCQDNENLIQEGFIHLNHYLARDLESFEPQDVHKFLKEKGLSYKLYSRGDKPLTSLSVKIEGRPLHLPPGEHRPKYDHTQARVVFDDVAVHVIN
The data set is described as follows: Noncompetitive inhibition of mushroom tyrosinase-mediated L-tyrosine oxidation assessed as enzyme-substrate-inhibitor complex after 10 mins by Lineweaver-Burk plot analysis.

Data set [3] concerns the target T1, Tyrosinase (Agaricus bisporus). Briefly: (§2) Inhibition of mushroom tyrosinase-mediated L-tyrosine hydroxylation after 30 mins by ELISA. Summed up: (§3)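 Mushroom tyrosinase with L-tyrosine substrate; dipotassium hydrogen phosphate buffer as vehicle control. Mixture held 25 °C for 30 min, dopachrome read at 475 nm. Inhibition % = (1 − ABSsample/ABScontrol) × 100. IC50 from regression of the dose–response curve; triplicate, mean ± SD of 3 independent runs.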
(In general: ELISA stands for enzyme-linked immunosorbent assay.)

Data set [4] concerns the target T2, Tyrosinase (Agaricus bisporus, UniProt O42713).
T2 sequence (O42713 whole entry): T1 sequence (whole entry)
Described as §2. Summed up: as §3

Data set [5] in a line: (§4) Antimelanogenic activity in mouse B16/F10 cells assessed as inhibition of alpha-MSH-induced melanin formation at 1 mM after 24 hrs by ELISA relative to control. It is filed as functional. The conditions noted are these: B16-F10, 24 h. In short, it runs like this:
(§5)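 B16/F10 cells seeded 1 × 10^5 per well, grown 48 h at 37 °C, 5% CO2; stimulated with 100 nM α-MSH for 24 h, then exposed to 1 mM test agent (kojic acid reference) for 24 h. After PBS washes, pellets dissolved in 1 N NaOH/10% DMSO, 1 h at 80 °C; A405 read. Content = sample/control × 100%; triplicate, mean ± SD.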

A short description of data set [6]: Cytotoxicity against mouse B16/F10 cells at 2 mM after 24 hrs by MTT assay. It is filed as cell-based. The note with it: b16-f10, 24 h, 2000 µM. In short, it runs like this: as §1
Data set [7] concerns the target T2, Tyrosinase. The data set is described as follows: Noncompetitive inhibition of mushroom tyrosinase-mediated L-tyrosine oxidation assessed as enzyme-inhibitor complex after 10 mins by Lineweaver-Burk plot analysis.
The target in data set [8] is T1, Tyrosinase (Agaricus bisporus). Briefly: Mixed-type inhibition of mushroom tyrosinase-mediated L-tyrosine oxidation assessed as enzyme-substrate-inhibitor complex after 10 mins by Lineweaver-Burk plot analysis.
Data set [9] concerns the target T2, Tyrosinase. Briefly: Mixed-type inhibition of mushroom tyrosinase-mediated L-tyrosine oxidation assessed as enzyme-inhibitor complex after 10 mins by Lineweaver-Burk plot analysis.
The next data set deals with B16-F10. The data set is described as §4. It is filed as functional. Summed up:
as §5

In the case of `Cn1ccn(C(=O)OC(C)(C)C)c1=S`, the Activity result in data set [1] and in data set [6] was “Non-toxic” in each case. In data set [2], the Kis was 1.75 mM. In addition, the inhibition – broadly, how much of the control response was suppressed – in [3] was “Dose-dependent effect”. At Tyrosinase [4], the IC50 (commonly the concentration that inhibits the measured activity by half) was found to be 1450 µM. The inhibition at 1000 µM in data set [5] was determined as 49.3%. On Tyrosinase [7], the Ki (commonly a dissociation constant, usually derived from enzyme kinetics or from competition with a known ligand) was found to be 1750 µM.
As for `COC(=O)C(N)Cn1ccn(C)c1=S` (stereo not drawn), the inhibition entry in data set [3] was “inactive”.
With `Cn1ccn(CC(N)C(=O)O)c1=S` (stereo not drawn), in [3], the inhibition entry was “inactive”.
`Cn1ccnc1S` [METHIMAZOLE]: the Kis in data set [8] was 1.91 mM. Moreover, the inhibition result in data set [3] was “Dose-dependent effect”. For the same compound, the inhibition at 1000 µM in data set [5] stood at 88.7%.
With `Cn1cc[nH]c1=S` [METHIMAZOLE], on Tyrosinase [9], the Ki turned out to be 470 µM. Moreover, half-maximal inhibition at Tyrosinase [4] (IC50) required 1430 µM. Also, in data set [6], the Activity result is reported as “Toxic”.
As to `Sc1ncc[nH]1`, in data set [1], the Activity entry is “Toxic”. Also, the Kis in data set [8] was found to be 2.8 mM. Besides, the Ki on Tyrosinase [9] stood at 570 µM. Also, in data set [3], the inhibition entry was “Dose-dependent effect”. Moreover, half-maximal inhibition at Tyrosinase [4] (IC50) required 4110 µM. Further, in the data set on B16-F10, the inhibition entry was “Active”.
Consider `O=c1cc(CO)occ1O` [KOJIC ACID], for which the inhibition at 1000 µM in data set [5] came to 56.9%.
`COC(=O)C(Cn1ccn(C)c1=S)NC(=O)OC(C)(C)C` (stereo not drawn): the inhibition result in [3] was “inactive”.

The record behind these values is ChEMBL document CHEMBL3259783, “Inhibitory effects of novel synthetic methimazole derivatives on mushroom tyrosinase and melanogenesis” (Bioorg Med Chem, 2014).
